In brackets after ≈: the same amount, converted by molar mass.
Experiments:
Format in all cases: functional
Staphylococcus aureus [1] = experiment: Antibacterial activity against vancomycin/methicillin-susceptible Staphylococcus aureus Newman […] after 24 hrs by broth microdilution method
Method in brief: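 Broth microdilution in cation-adjusted Mueller-Hinton II broth. […] Each well received ~10^5 CFU of exponential-phase bacteria and was incubated at 37 °C for 24 h. MIC was taken as the lowest concentration giving complete growth inhibition, interpreted per CLSI.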

Enterococcus faecium [2] = experiment: Antibacterial activity against glycopeptide-resistant Enterococcus faecium Efm-HS-0649 vanA after 24 hrs by broth microdilution method; conditions: Efm-HS-0649, 24 h
Method in brief: (§1)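 Broth microdilution in cation-adjusted Mueller-Hinton II broth. DMSO stocks were diluted in broth and twofold serially from 128 to 0.0625 μg/mL or lower. Each well was inoculated with ~10^5 CFU of exponential-phase bacteria and incubated at 37 °C for 24 h. MIC was the lowest concentration giving complete growth inhibition, read per CLSI. Growth controls contained broth plus DMSO.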

Staphylococcus aureus [3] = experiment: Antibacterial activity against healthcare-associated methicillin-resistant/vancomycin-intermediate Staphylococcus aureus Mu50 after 24 hrs by broth microdilution method; conditions: Mu50, 24 h; method in brief: as §1
Enterococcus faecium [4] = experiment: Antibacterial activity against glycopeptide-resistant Enterococcus faecium Efm-HS-0847 vanM after 24 hrs by broth microdilution method; conditions: Efm-HS-0847, 24 h; method in brief: as §1
Enterococcus faecium [5] = experiment: Antibacterial activity against glycopeptide-resistant Enterococcus faecium Efm-HS-vb01 vanB after 24 hrs by broth microdilution method; conditions: Efm-HS-vb01, 24 h; method in brief: as §1
Enterococcus faecium [6] = experiment: Antibacterial activity against glycopeptide-resistant Enterococcus faecium Efm-HS-08257 vanM after 24 hrs by broth microdilution method; conditions: Efm-HS-08257, 24 h; method in brief: as §1
Enterococcus faecium [7] = experiment: Antibacterial activity against glycopeptide-resistant Enterococcus faecium Efm-HS-06188 vanA after 24 hrs by broth microdilution method; conditions: Efm-HS-06188, 24 h; method in brief: as §1

SMILES | MIC90 (Staphylococcus aureus [1]) | MIC (Enterococcus faecium [2]) | MIC90 (Staphylococcus aureus [3]) | MIC (Enterococcus faecium [4]) | MIC (Enterococcus faecium [5]) | MIC (Enterococcus faecium [6]) | MIC (Enterococcus faecium [7])
CN[C@H](CC(C)C)C(=O)N[C@H]1C(=O)N[C@@H](CC(N)=O)C(=O)N[C@H]2C(=O)N[C@H]3C(=O)N[C@H](C(=O)N[C@H](C(=O)NCCCN(C)C)c4cc(O)c(CNCCO[C@H]5O[C@H](CO)[C@@H](O)[C@H](O)[C@@H]5O)c(O)c4-c4cc3ccc4O)[C@H](O)c3ccc(c(Cl)c3)Oc3cc2cc(c3O[C@@H]2O[C@H](CO)[C@@H](O)[C@H](O)[C@H]2O[C@H]2C[C@](C)(NCc3ccc(-c4ccc(Cl)cc4)cc3)[C@H](O)[C@H](C)O2)Oc2ccc(cc2Cl)[C@H]1O | 2 µg/mL (≈ 1.02 µM) | 0.5 µg/mL (≈ 0.254 µM) | 4 µg/mL (≈ 2.03 µM) | 2 µg/mL (≈ 1.02 µM) | 4 µg/mL (≈ 2.03 µM) | 0.5 µg/mL (≈ 0.254 µM) | 1 µg/mL (≈ 0.508 µM)
CCCCCCc1ccc(CN[C@@]2(C)C[C@H](O[C@H]3[C@H](Oc4c5cc6cc4Oc4ccc(cc4Cl)[C@@H](O)[C@@H](NC(=O)[C@@H](CC(C)C)NC)C(=O)N[C@@H](CC(N)=O)C(=O)N[C@H]6C(=O)N[C@H]4C(=O)N[C@H](C(=O)N[C@H](C(=O)O)c6cc(O)c(CN[C@H]7C(O)O[C@H](CO)[C@H](O)[C@@H]7O)c(O)c6-c6cc4ccc6O)[C@H](O)c4ccc(c(Cl)c4)O5)O[C@H](CO)[C@@H](O)[C@@H]3O)O[C@@H](C)[C@H]2O)cc1 (some centres not stated) | 0.25 µg/mL (≈ 0.138 µM) | 8 µg/mL (≈ 4.41 µM) | 0.5 µg/mL (≈ 0.276 µM) | 32 µg/mL (≈ 17.6 µM) | 1 µg/mL (≈ 0.551 µM) | 16 µg/mL (≈ 8.82 µM) | 8 µg/mL (≈ 4.41 µM)
CN[C@H](CC(C)C)C(=O)N[C@H]1C(=O)N[C@@H](CC(N)=O)C(=O)N[C@H]2C(=O)N[C@H]3C(=O)N[C@H](C(=O)N[C@H](C(=O)O)c4cc(O)cc(O)c4-c4cc3ccc4O)[C@H](O[C@H]3C[C@](C)(N)[C@@H](O)[C@H](C)O3)c3ccc(c(Cl)c3)Oc3cc2cc(c3O[C@@H]2O[C@H](CO)[C@@H](O)[C@H](O)[C@H]2O[C@H]2C[C@](C)(NCc3ccc(-c4ccc(Cl)cc4)cc3)[C@@H](O)[C@H](C)O2)Oc2ccc(cc2Cl)[C@H]1O [ORITAVANCIN] | 0.06 µg/mL (≈ 0.0335 µM) | 0.25 µg/mL (≈ 0.139 µM) | 0.06 µg/mL (≈ 0.0335 µM) | 1 µg/mL (≈ 0.558 µM) | 0.25 µg/mL (≈ 0.139 µM) | 0.5 µg/mL (≈ 0.279 µM) | 0.25 µg/mL (≈ 0.139 µM)
CN[C@H](CC(C)C)C(=O)N[C@H]1C(=O)N[C@@H](CC(N)=O)C(=O)N[C@H]2C(=O)N[C@H]3C(=O)N[C@H](C(=O)N[C@H](C(=O)O)c4cc(O)c(CNCCCNC(=O)[C@H](O)[C@@H](O)[C@H](O)[C@H](O)CO)c(O)c4-c4cc3ccc4O)[C@H](O)c3ccc(c(Cl)c3)Oc3cc2cc(c3O[C@@H]2O[C@H](CO)[C@@H](O)[C@H](O)[C@H]2O[C@H]2C[C@](C)(NCc3ccc(-c4ccc(Cl)cc4)cc3)[C@H](O)[C@H](C)O2)Oc2ccc(cc2Cl)[C@H]1O | 0.06 µg/mL (≈ 0.0313 µM) | 4 µg/mL (≈ 2.09 µM) | 0.12 µg/mL (≈ 0.0627 µM) | 16 µg/mL (≈ 8.36 µM) | 1 µg/mL (≈ 0.522 µM) | 8 µg/mL (≈ 4.18 µM) | 1 µg/mL (≈ 0.522 µM)
CCCCCCCCCCNCCN[C@@]1(C)C[C@H](O[C@H]2[C@H](Oc3c4cc5cc3Oc3ccc(cc3Cl)[C@@H](O)[C@@H](NC(=O)[C@@H](CC(C)C)NC)C(=O)N[C@@H](CC(N)=O)C(=O)N[C@H]5C(=O)N[C@H]3C(=O)N[C@H](C(=O)N[C@H](C(=O)O)c5cc(O)c(CN[C@H]6C(O)O[C@H](CO)[C@H](O)[C@@H]6O)c(O)c5-c5cc3ccc5O)[C@H](O)c3ccc(c(Cl)c3)O4)O[C@H](CO)[C@@H](O)[C@@H]2O)O[C@@H](C)[C@H]1O (some centres not stated) | 0.12 µg/mL (≈ 0.0658 µM) | 16 µg/mL (≈ 8.77 µM) | 0.5 µg/mL (≈ 0.274 µM) | 8 µg/mL (≈ 4.39 µM) | 1 µg/mL (≈ 0.548 µM) | 8 µg/mL (≈ 4.39 µM) | 8 µg/mL (≈ 4.39 µM)
CCCCCCCCCCNCCN[C@@]1(C)C[C@H](O[C@H]2[C@H](Oc3c4cc5cc3Oc3ccc(cc3Cl)[C@@H](O)[C@@H](NC(=O)[C@@H](CC(C)C)NC)C(=O)N[C@@H](CC(N)=O)C(=O)N[C@H]5C(=O)N[C@H]3C(=O)N[C@H](C(=O)N[C@H](C(=O)O)c5cc(O)c(CNCCO)c(O)c5-c5cc3ccc5O)[C@H](O)c3ccc(c(Cl)c3)O4)O[C@H](CO)[C@@H](O)[C@@H]2O)O[C@@H](C)[C@H]1O | 1 µg/mL (≈ 0.586 µM) | 16 µg/mL (≈ 9.38 µM) | 4 µg/mL (≈ 2.35 µM) | 8 µg/mL (≈ 4.69 µM) | 4 µg/mL (≈ 2.35 µM) | 1 µg/mL (≈ 0.586 µM) | 16 µg/mL (≈ 9.38 µM)

Reference: ChEMBL document CHEMBL4052823, “Extra Sugar on Vancomycin: New Analogues for Combating Multidrug-Resistant Staphylococcus aureus and Vancomycin-Resistant Enterococci” (J Med Chem, 2018)
